In ChEMBL document CHEMBL4689842, “EUbOPEN Chemogenomics Library wave 1” (2021):

Tested on: HEK-293T
Experiment: Multiplex assay against HEK293T;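 for Population Tubulin-Different-Phenotype (%): share of the cells with healthy nuclei that show this phenotype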
Type: toxicity, cell-based
Conditions: human
Method in brief: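 Four dyes were applied at seeding to live cells: Hoechst33342, BioTracker Green Microtubule Cytoskeleton Dye, MitoTracker Red and Annexin V Alexa Fluor 680. Imaging after compound addition used a CQ1 microscope at 37°C and 5% CO2. CellPathfinder machine-learning gating then sorted cells into Hoechst high-intensity objects or normal cells, normal cells into healthy, pyknosed or fragmented nuclei, and pyknosed cells into mitotic or apoptotic, with tubulin, mitochondrial-mass and membrane-permeability phenotypes given as per cents of healthy-nucleus cells.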

[1] = 12 h, 1 µM, compound concentration 1 uM, replicate 1
[2] = 12 h, 1 µM, compound concentration 1 uM, replicate 2
[3] = 12 h, 10 µM, compound concentration 10 uM, replicate 1
[4] = 12 h, 10 µM, compound concentration 10 uM, replicate 2
[5] = 24 h, 1 µM, compound concentration 1 uM, replicate 1
[6] = 24 h, 1 µM, compound concentration 1 uM, replicate 2
[7] = 24 h, 10 µM, compound concentration 10 uM, replicate 1
[8] = 24 h, 10 µM, compound concentration 10 uM, replicate 2
[9] = 48 h, 1 µM, compound concentration 1 uM, replicate 1
[10] = 48 h, 1 µM, compound concentration 1 uM, replicate 2
[11] = 48 h, 10 µM, compound concentration 10 uM, replicate 1
[12] = 48 h, 10 µM, compound concentration 10 uM, replicate 2

Compound: O=C1NC(=O)C(c2cnc3ccccn23)=C1c1cn2c3c(cc(F)cc13)CN(C(=O)N1CCCCC1)CC2 [LY-2090314]
- Population Apoptotic (%) [1]: 46%
- Population Fragmented Nuclei (%) [1]: 8%
- Population Healthy Nuclei (%) [1]: 18%
- Population Hoechst High Intensity Objects (%) [1]: 16%
- Population Membrane Permeable-Phenotype (%) [1]: 10%
- Population Mitochondria Different-Phenotype (%) [1]: 93%
- Population Mitotic Cells (%) [1]: 53%
- Population Normal (%) [1]: 83%
- Population Pyknosed Nuclei (%) [1]: 73%
- Population Tubulin-Different-Phenotype (%) [1]: 89%
- Total Cell Count [1]: 191
- Population Apoptotic (%) [2]: 26%
- Population Fragmented Nuclei (%) [2]: 6%
- Population Healthy Nuclei (%) [2]: 31%
- Population Hoechst High Intensity Objects (%) [2]: 7%
- Population Membrane Permeable-Phenotype (%) [2]: 16%
- Population Mitochondria Different-Phenotype (%) [2]: 51%
- Population Mitotic Cells (%) [2]: 73%
- Population Normal (%) [2]: 92%
- Population Pyknosed Nuclei (%) [2]: 62%
- Population Tubulin-Different-Phenotype (%) [2]: 61%
- Total Cell Count [2]: 210
- Population Apoptotic (%) [3]: 76%
- Population Fragmented Nuclei (%) [3]: 8%
- Population Healthy Nuclei (%) [3]: 18%
- Population Hoechst High Intensity Objects (%) [3]: 17%
- Population Membrane Permeable-Phenotype (%) [3]: 0%
- Population Mitochondria Different-Phenotype (%) [3]: 100%
- Population Mitotic Cells (%) [3]: 23%
- Population Normal (%) [3]: 82%
- Population Pyknosed Nuclei (%) [3]: 73%
- Population Tubulin-Different-Phenotype (%) [3]: 96%
- Total Cell Count [3]: 186
- Population Apoptotic (%) [4]: 58%
- Population Fragmented Nuclei (%) [4]: 6%
- Population Healthy Nuclei (%) [4]: 5%
- Population Hoechst High Intensity Objects (%) [4]: 8%
- Population Membrane Permeable-Phenotype (%) [4]: 14%
- Population Mitochondria Different-Phenotype (%) [4]: 85%
- Population Mitotic Cells (%) [4]: 41%
- Population Normal (%) [4]: 91%
- Population Pyknosed Nuclei (%) [4]: 87%
- Population Tubulin-Different-Phenotype (%) [4]: 85%
- Total Cell Count [4]: 135
- Population Apoptotic (%) [5]: 53%
- Population Fragmented Nuclei (%) [5]: 13%
- Population Healthy Nuclei (%) [5]: 26%
- Population Hoechst High Intensity Objects (%) [5]: 17%
- Population Membrane Permeable-Phenotype (%) [5]: 6%
- Population Mitochondria Different-Phenotype (%) [5]: 93%
- Population Mitotic Cells (%) [5]: 46%
- Population Normal (%) [5]: 82%
- Population Pyknosed Nuclei (%) [5]: 59%
- Population Tubulin-Different-Phenotype (%) [5]: 79%
- Total Cell Count [5]: 198
- Population Apoptotic (%) [6]: 29%
- Population Fragmented Nuclei (%) [6]: 5%
- Population Healthy Nuclei (%) [6]: 44%
- Population Hoechst High Intensity Objects (%) [6]: 6%
- Population Membrane Permeable-Phenotype (%) [6]: 8%
- Population Mitochondria Different-Phenotype (%) [6]: 42%
- Population Mitotic Cells (%) [6]: 70%
- Population Normal (%) [6]: 93%
- Population Pyknosed Nuclei (%) [6]: 50%
- Population Tubulin-Different-Phenotype (%) [6]: 66%
- Total Cell Count [6]: 256
- Population Apoptotic (%) [7]: 86%
- Population Healthy Nuclei (%) [7]: 38%
- Population Hoechst High Intensity Objects (%) [7]: 14%
- Population Membrane Permeable-Phenotype (%) [7]: 1%
- Population Mitotic Cells (%) [7]: 13%
- Population Normal (%) [7]: 85%
- Population Pyknosed Nuclei (%) [7]: 52%
- Total Cell Count [7]: 187
- Population Apoptotic (%) [8]: 77%
- Population Fragmented Nuclei (%) [8]: 8%
- Population Healthy Nuclei (%) [8]: 30%
- Population Hoechst High Intensity Objects (%) [8]: 8%
- Population Membrane Permeable-Phenotype (%) [8]: 2%
- Population Mitochondria Different-Phenotype (%) [8]: 100%
- Population Mitotic Cells (%) [8]: 22%
- Population Normal (%) [8]: 91%
- Population Pyknosed Nuclei (%) [8]: 61%
- Population Tubulin-Different-Phenotype (%) [8]: 95%
- Total Cell Count [8]: 148
- Population Apoptotic (%) [9]: 52%
- Population Fragmented Nuclei (%) [9]: 15%
- Population Healthy Nuclei (%) [9]: 39%
- Population Hoechst High Intensity Objects (%) [9]: 14%
- Population Membrane Permeable-Phenotype (%) [9]: 1%
- Population Mitochondria Different-Phenotype (%) [9]: 67%
- Population Mitotic Cells (%) [9]: 47%
- Population Normal (%) [9]: 85%
- Population Pyknosed Nuclei (%) [9]: 44%
- Population Tubulin-Different-Phenotype (%) [9]: 73%
- Total Cell Count [9]: 230
- Population Apoptotic (%) [10]: 29%
- Population Fragmented Nuclei (%) [10]: 3%
- Population Healthy Nuclei (%) [10]: 68%
- Population Hoechst High Intensity Objects (%) [10]: 8%
- Population Membrane Permeable-Phenotype (%) [10]: 12%
- Population Mitochondria Different-Phenotype (%) [10]: 24%
- Population Mitotic Cells (%) [10]: 70%
- Population Normal (%) [10]: 91%
- Population Pyknosed Nuclei (%) [10]: 27%
- Population Tubulin-Different-Phenotype (%) [10]: 57%
- Total Cell Count [10]: 309
- Population Apoptotic (%) [11]: 80%
- Population Fragmented Nuclei (%) [11]: 11%
- Population Hoechst High Intensity Objects (%) [11]: 12%
- Population Membrane Permeable-Phenotype (%) [11]: 0%
- Population Mitochondria Different-Phenotype (%) [11]: 99%
- Population Mitotic Cells (%) [11]: 19%
- Population Normal (%) [11]: 87%
- Population Pyknosed Nuclei (%) [11]: 23%
- Total Cell Count [11]: 200
- Population Apoptotic (%) [12]: 78%
- Population Fragmented Nuclei (%) [12]: 7%
- Population Healthy Nuclei (%) [12]: 65%
- Population Hoechst High Intensity Objects (%) [12]: 5%
- Population Membrane Permeable-Phenotype (%) [12]: 5%
- Population Mitochondria Different-Phenotype (%) [12]: 95%
- Population Mitotic Cells (%) [12]: 21%
- Population Normal (%) [12]: 94%
- Population Pyknosed Nuclei (%) [12]: 27%
- Population Tubulin-Different-Phenotype (%) [12]: 97%
- Total Cell Count [12]: 159

Compound: CCOc1cc2ncc(C#N)c(Nc3ccc(OCc4ccccn4)c(Cl)c3)c2cc1NC(=O)/C=C/CN(C)C [NERATINIB]
- Population Apoptotic (%) [1]: 50%
- Population Fragmented Nuclei (%) [1]: 20%
- Population Healthy Nuclei (%) [1]: 24%
- Population Hoechst High Intensity Objects (%) [1]: 20%
- Population Membrane Permeable-Phenotype (%) [1]: 0%
- Population Mitochondria Different-Phenotype (%) [1]: 85%
- Population Mitotic Cells (%) [1]: 50%
- Population Normal (%) [1]: 79%
- Population Pyknosed Nuclei (%) [1]: 55%
- Population Tubulin-Different-Phenotype (%) [1]: 55%
- Total Cell Count [1]: 254
- Population Apoptotic (%) [2]: 21%
- Population Fragmented Nuclei (%) [2]: 25%
- Population Healthy Nuclei (%) [2]: 46%
- Population Hoechst High Intensity Objects (%) [2]: 19%
- Population Membrane Permeable-Phenotype (%) [2]: 3%
- Population Mitochondria Different-Phenotype (%) [2]: 15%
- Population Mitotic Cells (%) [2]: 78%
- Population Normal (%) [2]: 80%
- Population Pyknosed Nuclei (%) [2]: 27%
- Population Tubulin-Different-Phenotype (%) [2]: 15%
- Total Cell Count [2]: 471
- Population Apoptotic (%) [3]: 43%
- Population Fragmented Nuclei (%) [3]: 25%
- Population Healthy Nuclei (%) [3]: 52%
- Population Hoechst High Intensity Objects (%) [3]: 29%
- Population Mitochondria Different-Phenotype (%) [3]: 22%
- Population Mitotic Cells (%) [3]: 56%
- Population Normal (%) [3]: 70%
- Population Pyknosed Nuclei (%) [3]: 21%
- Population Tubulin-Different-Phenotype (%) [3]: 23%
- Total Cell Count [3]: 1420
- Population Apoptotic (%) [4]: 33%
- Population Fragmented Nuclei (%) [4]: 30%
- Population Healthy Nuclei (%) [4]: 50%
- Population Hoechst High Intensity Objects (%) [4]: 27%
- Population Membrane Permeable-Phenotype (%) [4]: 3%
- Population Mitochondria Different-Phenotype (%) [4]: 11%
- Population Mitotic Cells (%) [4]: 66%
- Population Normal (%) [4]: 72%
- Population Pyknosed Nuclei (%) [4]: 18%
- Population Tubulin-Different-Phenotype (%) [4]: 15%
- Total Cell Count [4]: 844
- Population Apoptotic (%) [5]: 55%
- Population Fragmented Nuclei (%) [5]: 19%
- Population Healthy Nuclei (%) [5]: 20%
- Population Hoechst High Intensity Objects (%) [5]: 20%
- Population Membrane Permeable-Phenotype (%) [5]: 2%
- Population Mitochondria Different-Phenotype (%) [5]: 80%
- Population Mitotic Cells (%) [5]: 44%
- Population Normal (%) [5]: 79%
- Population Pyknosed Nuclei (%) [5]: 59%
- Population Tubulin-Different-Phenotype (%) [5]: 61%
- Total Cell Count [5]: 262
- Population Apoptotic (%) [6]: 20%
- Population Fragmented Nuclei (%) [6]: 26%
- Population Healthy Nuclei (%) [6]: 50%
- Population Hoechst High Intensity Objects (%) [6]: 16%
- Population Mitochondria Different-Phenotype (%) [6]: 24%
- Population Mitotic Cells (%) [6]: 80%
- Population Normal (%) [6]: 83%
- Population Pyknosed Nuclei (%) [6]: 22%
- Population Tubulin-Different-Phenotype (%) [6]: 24%
- Total Cell Count [6]: 531
- Population Apoptotic (%) [7]: 50%
- Population Fragmented Nuclei (%) [7]: 25%
- Population Healthy Nuclei (%) [7]: 50%
- Population Hoechst High Intensity Objects (%) [7]: 30%
- Population Membrane Permeable-Phenotype (%) [7]: 1%
- Population Mitochondria Different-Phenotype (%) [7]: 19%
- Population Mitotic Cells (%) [7]: 49%
- Population Normal (%) [7]: 69%
- Population Pyknosed Nuclei (%) [7]: 23%
- Population Tubulin-Different-Phenotype (%) [7]: 19%
- Total Cell Count [7]: 1427
- Population Apoptotic (%) [8]: 42%
- Population Fragmented Nuclei (%) [8]: 31%
- Population Healthy Nuclei (%) [8]: 49%
- Population Hoechst High Intensity Objects (%) [8]: 25%
- Population Membrane Permeable-Phenotype (%) [8]: 0%
- Population Mitochondria Different-Phenotype (%) [8]: 12%
- Population Mitotic Cells (%) [8]: 57%
- Population Normal (%) [8]: 74%
- Population Pyknosed Nuclei (%) [8]: 18%
- Population Tubulin-Different-Phenotype (%) [8]: 14%
- Total Cell Count [8]: 857
- Population Apoptotic (%) [9]: 62%
- Population Fragmented Nuclei (%) [9]: 23%
- Population Healthy Nuclei (%) [9]: 17%
- Population Hoechst High Intensity Objects (%) [9]: 23%
- Population Membrane Permeable-Phenotype (%) [9]: 2%
- Population Mitochondria Different-Phenotype (%) [9]: 56%
- Population Mitotic Cells (%) [9]: 37%
- Population Normal (%) [9]: 76%
- Population Pyknosed Nuclei (%) [9]: 58%
- Population Tubulin-Different-Phenotype (%) [9]: 29%
- Total Cell Count [9]: 277
- Population Apoptotic (%) [10]: 17%
- Population Fragmented Nuclei (%) [10]: 21%
- Population Healthy Nuclei (%) [10]: 62%
- Population Hoechst High Intensity Objects (%) [10]: 15%
- Population Mitochondria Different-Phenotype (%) [10]: 14%
- Population Mitotic Cells (%) [10]: 82%
- Population Normal (%) [10]: 84%
- Population Pyknosed Nuclei (%) [10]: 16%
- Population Tubulin-Different-Phenotype (%) [10]: 27%
- Total Cell Count [10]: 609
- Population Apoptotic (%) [11]: 52%
- Population Fragmented Nuclei (%) [11]: 29%
- Population Healthy Nuclei (%) [11]: 46%
- Population Hoechst High Intensity Objects (%) [11]: 32%
- Population Membrane Permeable-Phenotype (%) [11]: 0%
- Population Mitochondria Different-Phenotype (%) [11]: 15%
- Population Mitotic Cells (%) [11]: 47%
- Population Normal (%) [11]: 67%
- Population Pyknosed Nuclei (%) [11]: 23%
- Population Tubulin-Different-Phenotype (%) [11]: 16%
- Total Cell Count [11]: 1487
- Population Apoptotic (%) [12]: 42%
- Population Fragmented Nuclei (%) [12]: 32%
- Population Healthy Nuclei (%) [12]: 51%
- Population Hoechst High Intensity Objects (%) [12]: 24%
- Population Mitochondria Different-Phenotype (%) [12]: 16%
- Population Mitotic Cells (%) [12]: 58%
- Population Normal (%) [12]: 75%
- Population Pyknosed Nuclei (%) [12]: 16%
- Population Tubulin-Different-Phenotype (%) [12]: 21%
- Total Cell Count [12]: 828
